Screening data: PubChem, several laboratories
Rows were chosen to be rich in hits. Some 3% of all compounds tested hit in one or more screens of this group.
PfGluPho inh – PfG6PD (Plasmodium falciparum) enzyme inhibition; inhibition, % at 20 µM; 350,000 tested, 0.78% active; PfGluPho enzyme, NADPH resazurin-diaphorase fluorescence;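 active = inhibition reaching at least a set limit at 20 µM in the primary screen, cut at about 59% in these data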;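 also: 0% = DMSO wells with substrate and 100% = DMSO wells lacking glucose-6-phosphate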
MC4R antag cAMP – blocks human MC4R cAMP signaling; inhibition, % at 6.5 µM; MC4R-expressing cells, MTII-stimulated cAMP, LANCE TR-FRET; 360,000 tested, 0.48% active; P32245; AID 540295;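 active = inhibition above its plate's cutoff, the mean of tested wells on that plate plus 3 SD, cut at about 29% in these data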;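 also: 0% = Melanotan II alone and 100% = Melanotan II plus saturating MCL0020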
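Material: U2OS-MC4R stable cell line | Reagent: Melanotan II challenge after compound preincubation | Doses: One concentration, 6.5 µM nominal | Incubation: 30-min compound preincubation, 1-h Melanotan II challenge, 1-h detection, room temperature | Signal: TR-FRET cAMP assay | Replicates: One well per compound, no replicates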
MC4R ag barr – human MC4R agonism via beta-arrestin | P32245 | U2OS MC4R beta-arrestin complementation, luminescence; percent of melanotan II response, DMSO zero | activation, % at 8.9 µM | 360,000 tested, 0.98% active;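 active = activation above a per-plate cutoff, the mean activation of sample wells on that plate plus 3 SD, cut at about 8% in these data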
B2AR ag – agonists of human beta-2 adrenergic receptor inducing internalization; 340,000 tested, 0.43% active; P07550; Am2.2-beta2AR cells, FAP receptor internalization, flow cytometry; AID 504454; response, % (concentration not given with the values);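 active = response above a set limit, near 3 SD of response in nonfluorescent compounds, cut at about 42% in these data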
ABHD5-PLIN5 inh – inhibitors of human ABHD5-perilipin-5 interaction; Q00G26+Q8WTS1; 360,000 tested, 0.78% active; inhibition, % at 4 µM; AID 602281; Split G. princeps luciferase complementation, luminescence, 4 h;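 active = inhibition above the mean inhibition across every tested compound plus 3 SD, cut at about 22% in these data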;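 also: 0% = DMSO only wells and the 100% control is not disclosed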
cAMP nonselect – U2OS forskolin cAMP inhibition counter-screen; parental U2OS, LANCE TR-FRET; inhibition, % at 6.5 µM; shares compounds with MC4R antag cAMP; 1,600 tested, 26% active;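 active = mean inhibition over triplicates above the low-control well mean plus 3 SD, set per campaign, cut at about 13% in these data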;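 also: signal is single emission at 671 nm which falls as cellular cAMP rises; 0% = forskolin-stimulated wells and 100% = buffer without forskolin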
MC4R antag conf – human MC4R cAMP antagonism confirmation | shares compounds with MC4R antag cAMP | MC4R-expressing cells, MTII-stimulated cAMP, TR-FRET | inhibition, % at 6.5 µM | 1,600 tested, 27% active | AID 602195; in the data active = inhibition above about 29%;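 also: 0% = agonist stimulated wells alone and 100% = agonist stimulated wells plus saturating reference antagonist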
MC4R barr ag – human MC4R beta-arrestin agonism confirmation. shares compounds with MC4R ag barr. 2,400 tested, 31% active. activation, % at 8.9 µM. AID 602192. U2OS MC4R beta-arrestin recruitment, luminescence; scaled DMSO 0%, Melanotan II 100%;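 active = mean activation across replicates above the hit cutoff set in the earlier primary screen, cut at about 8% in these data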
MOR-DOR barr ag – counter-screen for MC4R agonists: agonists of mu-delta opioid heterodimer | shares compounds with MC4R ag barr | U2OS PathHunter beta-arrestin, beta-gal luminescence; percent of deltorphin B response, DMSO zero | activation, % at 9.2 µM | 2,400 tested, 5.8% active | AID 602194;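 active = mean activation across replicates exceeds the hit threshold derived in the earlier primary screen, cut at about 18% in these data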;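 also: 100% = deltorphin B at 0.9 µM final and 0% = DMSO alone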
Target sequence (P35372 whole entry, looked up): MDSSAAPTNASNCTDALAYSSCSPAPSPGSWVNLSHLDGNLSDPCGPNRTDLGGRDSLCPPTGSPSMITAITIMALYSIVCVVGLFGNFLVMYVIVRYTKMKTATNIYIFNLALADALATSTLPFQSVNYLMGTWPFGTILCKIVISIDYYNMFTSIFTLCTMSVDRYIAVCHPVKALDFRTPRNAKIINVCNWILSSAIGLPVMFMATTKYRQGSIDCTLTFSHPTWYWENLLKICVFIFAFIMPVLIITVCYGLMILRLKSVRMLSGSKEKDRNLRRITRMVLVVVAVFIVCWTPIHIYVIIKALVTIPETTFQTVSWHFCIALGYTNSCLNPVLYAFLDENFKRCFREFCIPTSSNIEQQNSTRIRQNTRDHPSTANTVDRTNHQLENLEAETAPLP
Target sequence (P41143 whole entry, looked up): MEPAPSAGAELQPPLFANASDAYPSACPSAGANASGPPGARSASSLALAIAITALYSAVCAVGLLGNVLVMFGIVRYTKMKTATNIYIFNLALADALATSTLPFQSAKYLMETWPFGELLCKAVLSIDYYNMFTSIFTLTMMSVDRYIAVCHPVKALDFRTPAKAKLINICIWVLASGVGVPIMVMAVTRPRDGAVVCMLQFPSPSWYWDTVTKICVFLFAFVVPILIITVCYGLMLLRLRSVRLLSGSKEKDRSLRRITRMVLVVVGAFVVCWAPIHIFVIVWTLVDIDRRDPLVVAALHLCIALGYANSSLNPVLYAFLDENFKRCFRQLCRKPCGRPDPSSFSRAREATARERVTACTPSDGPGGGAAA
ABHD5 PLIN5 conf – confirmation of human ABHD5-PLIN5 interaction inhibitors | shares compounds with ABHD5-PLIN5 inh | AID 651612 | biochemical ABHD5-PLIN5 interaction, luminescence | 2,200 tested, 67% active | inhibition, % at 4 µM; in the data active = inhibition above about 23%;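 also: 0% = DMSO vehicle wells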
HNF4 split-luc – active in HNF4 split-luciferase counter-screen for ABHD5-PLIN5 inhibitors; shares compounds with ABHD5-PLIN5 inh; HNF4 dimerization, luminescence, biochemical; inhibition, % at 4 µM; 2,200 tested, 77% active;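 active = mean inhibition across replicate wells exceeding the computed hit threshold, cut at about 13% in these data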;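 also: light from luciferase halves that rejoin when HNF4 fusion proteins dimerize; 0% = DMSO only wells and the 100% control is not given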
An asterisk follows results filed as active; nt = no result shown.

SMILES	PfGluPho inh	MC4R antag cAMP	MC4R ag barr	B2AR ag	ABHD5-PLIN5 inh	MC4R barr ag	MOR-DOR barr ag	others
O=C(CN(C(=O)CNC(=O)c1cccs1)c1ccccc1F)NC1CCCCC1	-8	22	1	-6	-2	nt	nt
Cc1ccc(S(=O)(=O)N(C)Cc2ccc(C(=O)N/N=C/c3ccc(OC(F)F)cc3)cc2)cc1	-27	-1	25*	2	-2	3	12
Cc1ccc2nc(-c3ccc(N4C(=N)SC5CS(=O)(=O)CC54)cc3)sc2c1 (configuration not stated)	4	8	0	8	11	nt	nt
Cc1cc(O)c(C(C)C)cc1C1(c2cc(C(C)C)c(O)cc2C)OC(=O)c2ccccc21	29	31*	19*	11	8	8.6*	9	cAMP nonselect=6;MC4R antag conf=29*
Cc1cccc(CN2[C@H](COCc3ccccc3)C=CS2(=O)=O)c1	nt	nt	nt	nt	-12	nt	nt
CC1CC(C)CN(C(=S)Nc2ccc(SC(F)F)cc2)C1 (configuration not stated)	15	12	24*	5	-11	5	11
O=C(Nc1nc2ccc(SC(F)F)cc2s1)c1ccc(NS(=O)(=O)c2ccc(F)c(F)c2)cc1	-18	37*	35*	17	-17	34*	3	cAMP nonselect=2;MC4R antag conf=-3
O=C1c2cc([N+](=O)[O-])ccc2-c2cc(Br)c(N=C(NO)C(F)(F)F)cc21	17	35*	14*	-4	5	13*	6	cAMP nonselect=-3;MC4R antag conf=-4
COC(=O)c1c(NC(C)=O)sc2c1CCN(Cc1ccccc1)C2	-10	12	2	-1	-12	nt	nt
Cc1ccc(-c2nn(-c3ccccc3)cc2/C=C/C(=O)Nc2nccs2)cc1	-6	-5	19*	0	-4	8	4
Cc1cccc(NC(=O)CSc2cc(C(=O)c3nccn3C)c3ccccc3n2)c1	18	4	-1	-5	-4	nt	nt
Cc1ccccc1N1CCN(S(=O)(=O)c2nnc(NC(=O)c3ccco3)s2)CC1	-16	2	1	2	6	nt	nt
CC(C)Cc1ccc(C(C)CC2=CCC(CN(C)C)C2=O)cc1 (configuration not stated)	48	39*	7	24	38*	nt	nt	cAMP nonselect=2;MC4R antag conf=46*;ABHD5 PLIN5 conf=82*;HNF4 split-luc=81*
O=C(NCCn1cccn1)C1CCC(=O)N(CCc2ccccc2)C1 (configuration not stated)	5	2	-2	0	-2	nt	nt
CC(C)Oc1ccc(C(=O)Nc2ncn[nH]2)cc1	16	14	2	-4	0	nt	nt
CC(C)(C)C(=O)Cn1c(=O)n(CC2CCCO2)c(=O)c2ccccc21 (configuration not stated)	-1	5	-2	6	-8	nt	nt
CCN(C(=O)COC(=O)CCC(=O)c1ccc(Cl)cc1)c1c(N)n(Cc2ccccc2)c(=O)[nH]c1=O	14	0	-2	-3	2	nt	nt
N#Cc1c(NC(=O)COC(=O)c2nccnc2N)sc2c1CCCC2	-3	14	3	2	1	nt	nt
CC(C)C(=O)Nc1c2c(nn1-c1ccc(F)cc1)CS(=O)(=O)C2	-4	4	1	-7	-3	nt	nt
Cc1c(NC(=O)CSc2nc(N)cc(N)n2)c(=O)n(-c2ccccc2)n1C	1	3	-1	-8	-8	nt	nt
CCc1c(C(=O)Nc2ccc(OC)cc2)[nH]c(C)c1C(C)=O	-10	-4	-3	8	-4	nt	nt
COc1ccccc1OCCC(=O)OCC(=O)Nc1cc(S(=O)(=O)N2CCOCC2)ccc1Cl	-5	19	0	-4	4	nt	nt
CCn1nc(C)cc1-c1nnc(SCC(=O)Nc2ccccc2)n1CCCOC	-15	0	-2	1	3	nt	nt
CC1=NOC(=O)/C1=C/c1ccc(-c2ccc(Cl)cc2)o1	nt	63*	-3	65*	33*	nt	nt	cAMP nonselect=11;MC4R antag conf=31*;ABHD5 PLIN5 conf=99*;HNF4 split-luc=107*
Cc1ccc(OCC(=O)NC(=S)Nc2ccc3c4c(cccc24)CC3)cc1	3	39*	13*	12	7	12*	3	cAMP nonselect=7;MC4R antag conf=14
SMILES	PfGluPho inh	MC4R antag cAMP	MC4R ag barr	B2AR ag	ABHD5-PLIN5 inh	MC4R barr ag	MOR-DOR barr ag	others
Cc1ccc(C)c(Cn2cnc3c(nnn3-c3ccc(F)cc3)c2=O)c1	-7	1	13*	-2	6	0	2
COc1ccccc1CCNC(=O)c1cc(-c2ccncc2)nc2ccc(Br)cc12	-3	7	18*	6	6	10*	4
Cc1cccc(C)c1NC(=O)C(c1ccccc1)N1CCOCC1 (configuration not stated)	-8	0	-3	0	-3	nt	nt
O=C1C2CC=CCC2C(=O)N1c1ccc(N2CCN(c3ccccn3)CC2)c([N+](=O)[O-])c1 (configuration not stated)	-9	3	-2	-6	-12	nt	nt
Cc1ccc(CNC(=O)c2ccc(COc3ccccc3)cc2)cc1	-13	-1	13*	-8	-14	-1	4
COc1cccc(C(=O)C(C#N)=C(SC)SC)c1	42	42*	24*	21	8	14*	19*	cAMP nonselect=10;MC4R antag conf=23
Cc1ccc2cc(NC(=O)C3(C)CCN3C(C)C)ccc2n1 (configuration not stated)	nt	6	-2	nt	1	nt	nt
CCc1cc2ccc(OC)cc2nc1SCC(=O)NNC(=O)c1ccco1	-11	2	-2	-2	3	nt	nt
Cc1cc(C)cc(-n2c(SCC(=O)Nc3cccc(S(=O)(=O)NC4=NCCCCC4)c3)nc3ccccc3c2=O)c1	-36	29*	2	15	-1	nt	nt	cAMP nonselect=2;MC4R antag conf=4
COc1ccc(Br)cc1CN(C)C(=O)c1cnc(C)cn1	-5	4	-2	-3	2	nt	nt
O=C(Nc1ccc(-c2nc3ccccc3o2)cc1)c1ccc2c(c1)OCO2	-8	30*	20*	-14	5	12*	7	cAMP nonselect=1;MC4R antag conf=-8
CCc1cc(=O)oc2c(C)c(OC(C)C(=O)NCCCn3ccnc3)ccc12 (configuration not stated)	5	1	0	-9	11	nt	nt
